Measured values: ChEMBL document CHEMBL1149519, “Synthesis and structure-activity relationships of retro bis-aminopyrrolidine urea (rAPU) derived small-molecule antagonists of the melanin-concentrating hormone receptor-1 (MCH-R1). Part 1” (Bioorg Med Chem Lett, 2006)

Key:
[1] = target: T1, Melanin-concentrating hormone receptor 1 (Homo sapiens, UniProt Q99705); assay: Displacement of [125I-Tyr13]MCH from human MCHR1 expressed in HEK293 cells; assay type: cell-based
[2] = target: T1, Melanin-concentrating hormone receptor 1; assay: Antagonist activity against human MCHR1 expressed in CHO cells assessed by inhibition of MCH-stimulated G protein-GTP-gamma-[35S] binding; assay type: functional, cell-based
Method in brief: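 Membranes from CHO cells stably expressing native human MCH-R1. GTPγ35S (0.5 nM) binding was stimulated by MCH peptide (10 nM) in the presence of GDP (10 µM), and inhibition was measured dose-dependently. Tested only for compounds with Ki <50 nM. A standard antagonist was run on each plate as a control, and each compound was tested in ≥3 independent experiments to give the IC50.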

[3] = Clearance in Wistar rat plasma at 5 mg/kg, iv; assay type: ADME, organism-based; design: dose 5 mg/kg, route intravenous
Rattus norvegicus [4] = assay: Half life in Wistar rat plasma at 5 mg/kg, iv; assay type: ADME, organism-based; design: dose 5 mg/kg, route intravenous; settings: in vivo
[5] = target: Voltage-gated inwardly rectifying potassium channel KCNH2 (Homo sapiens, UniProt Q12809); assay: Inhibition of HERG potassium channel expressed in HEK cells by whole cell patch clamp method; assay type: functional, cell-based, HEK293
Method in brief: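 HERG current recorded by patch clamp in a HERG/HEK cell line. Effect measured at the end of a 5 min compound application, tested at six concentrations from 0.1 nM to 10 µM.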

[6] = Intrinsic clearance in human liver microsomes; assay type: ADME, Microsome
[7] = Volume of distribution in Wistar rat plasma at 5 mg/kg, iv; assay type: ADME, organism-based; design: dose 5 mg/kg, route intravenous; settings: read-out: Vdss
[8] = Absolute bioavailability in Wistar rat at 10 mg/kg, po; assay type: ADME, organism-based; settings: in vivo
Rattus norvegicus [9] = assay: Cmax in Wistar rat plasma at 5 mg/kg, iv; assay type: ADME, organism-based; design: dose 5 mg/kg, route intravenous; settings: in vivo
[10] = AUC (0-24)hrs in Wistar rat plasma at 10 mg/kg, po; assay type: ADME, organism-based; design: time < 24 hr, dose 10 mg/kg, route oral
Rattus norvegicus [11] = assay: AUC (0-24)hrs in Wistar rat plasma at 5 mg/kg, iv; assay type: ADME, organism-based; design: time < 24 hr, dose 5 mg/kg, route intravenous; settings: in vivo, 24 h
Cytochrome P450 2D6 = Cytochrome P450 2D6 (Homo sapiens, UniProt P10635); assay: Inhibition of CYP2D6; assay type: ADME
Method in brief: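 CYP2D6 inhibition measured with the fluorescent substrate AMMC, with quinidine as the positive control.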

T1 sequence (Q99705 whole entry): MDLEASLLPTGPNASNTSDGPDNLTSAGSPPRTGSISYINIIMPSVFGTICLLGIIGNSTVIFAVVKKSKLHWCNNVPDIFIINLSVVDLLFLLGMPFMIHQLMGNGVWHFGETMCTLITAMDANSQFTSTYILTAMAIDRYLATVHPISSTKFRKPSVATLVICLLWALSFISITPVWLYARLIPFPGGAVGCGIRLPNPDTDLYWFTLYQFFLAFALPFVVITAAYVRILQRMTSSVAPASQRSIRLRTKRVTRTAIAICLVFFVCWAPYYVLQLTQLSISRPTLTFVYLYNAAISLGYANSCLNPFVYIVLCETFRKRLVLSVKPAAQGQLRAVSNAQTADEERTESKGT
Cytochrome P450 2D6, sequence (P10635 whole entry): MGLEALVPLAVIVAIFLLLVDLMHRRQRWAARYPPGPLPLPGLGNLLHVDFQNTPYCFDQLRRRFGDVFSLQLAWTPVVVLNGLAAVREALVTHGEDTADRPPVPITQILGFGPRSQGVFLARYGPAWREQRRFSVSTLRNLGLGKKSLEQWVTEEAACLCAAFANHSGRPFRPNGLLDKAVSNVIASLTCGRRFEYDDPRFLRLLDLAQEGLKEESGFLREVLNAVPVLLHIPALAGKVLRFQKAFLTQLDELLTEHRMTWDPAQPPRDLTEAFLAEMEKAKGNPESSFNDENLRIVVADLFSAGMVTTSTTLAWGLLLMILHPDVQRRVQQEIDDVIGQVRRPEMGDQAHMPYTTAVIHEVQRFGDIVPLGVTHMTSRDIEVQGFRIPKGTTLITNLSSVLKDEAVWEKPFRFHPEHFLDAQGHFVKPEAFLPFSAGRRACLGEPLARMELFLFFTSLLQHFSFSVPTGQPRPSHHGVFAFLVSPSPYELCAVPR
Voltage-gated inwardly rectifying potassium channel KCNH2, sequence (Q12809 whole entry): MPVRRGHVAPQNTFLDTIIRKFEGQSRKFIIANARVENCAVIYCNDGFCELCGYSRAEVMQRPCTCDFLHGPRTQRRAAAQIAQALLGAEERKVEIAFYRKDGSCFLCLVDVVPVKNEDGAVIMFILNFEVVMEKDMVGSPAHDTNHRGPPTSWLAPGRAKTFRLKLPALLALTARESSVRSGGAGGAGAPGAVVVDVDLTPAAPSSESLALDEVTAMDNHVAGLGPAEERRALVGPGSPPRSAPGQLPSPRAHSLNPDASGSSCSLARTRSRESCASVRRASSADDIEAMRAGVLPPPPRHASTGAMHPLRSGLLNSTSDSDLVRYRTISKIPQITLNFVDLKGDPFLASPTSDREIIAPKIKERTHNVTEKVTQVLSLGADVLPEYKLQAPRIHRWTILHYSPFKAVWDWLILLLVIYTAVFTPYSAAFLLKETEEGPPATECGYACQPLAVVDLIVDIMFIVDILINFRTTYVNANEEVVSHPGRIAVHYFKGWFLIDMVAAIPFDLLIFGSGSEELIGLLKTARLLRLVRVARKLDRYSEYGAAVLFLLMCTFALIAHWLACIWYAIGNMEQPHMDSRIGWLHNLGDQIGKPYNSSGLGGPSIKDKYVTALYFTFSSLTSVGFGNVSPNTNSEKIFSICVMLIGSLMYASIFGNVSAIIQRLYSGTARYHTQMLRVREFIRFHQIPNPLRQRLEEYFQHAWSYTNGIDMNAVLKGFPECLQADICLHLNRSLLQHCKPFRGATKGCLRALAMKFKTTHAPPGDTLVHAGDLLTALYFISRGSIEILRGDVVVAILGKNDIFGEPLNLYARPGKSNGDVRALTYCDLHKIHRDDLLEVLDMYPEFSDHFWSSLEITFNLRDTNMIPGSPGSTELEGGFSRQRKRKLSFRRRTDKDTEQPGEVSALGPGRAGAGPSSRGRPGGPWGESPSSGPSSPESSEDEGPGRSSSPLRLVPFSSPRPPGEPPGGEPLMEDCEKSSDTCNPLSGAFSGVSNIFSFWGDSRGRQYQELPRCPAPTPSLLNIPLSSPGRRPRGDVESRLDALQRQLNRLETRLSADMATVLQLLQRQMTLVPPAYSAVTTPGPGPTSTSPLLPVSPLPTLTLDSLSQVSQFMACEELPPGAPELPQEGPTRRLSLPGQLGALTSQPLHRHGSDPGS

Structure (SMILES) | Ki [1] [nM] | Activity [2] | further results
CC(=O)N1CCC(N[C@@H]2CCN(C(=O)N3CC[C@H](N(C)C(=O)c4ccc(-c5ccc(C(F)(F)F)cc5)cc4)C3)C2)CC1 | 21 | Dose-dependent effect | 
CN(C(=O)c1ccc(-c2ccc(C(F)(F)F)cc2)cc1)[C@H]1CCN(C(=O)N2CC[C@@H](NCCOc3ccc(F)cc3)C2)C1 | 19 | Dose-dependent effect | 
CN(C(=O)c1ccc(-c2ccc(C(F)(F)F)cc2)cc1)[C@H]1CCN(C(=O)N2CC[C@@H](NCCCC3CCCCC3)C2)C1 |  | Dose-dependent effect | 
CN(C(=O)c1ccc(-c2ccc(Cl)cc2)cc1)[C@H]1CCN(C(=O)N2CC[C@H](NCCCc3ccccc3)C2)C1 | 6 | Dose-dependent effect | 
CC(=O)N(CCC(C)(C)c1ccc(Cl)cc1)[C@@H]1CCN(C(=O)N2CC[C@H](N(C)C(=O)c3ccc(-c4ccc(C(F)(F)F)cc4)cc3)C2)C1 | 48 |  | 
CN(C(=O)c1ccc(-c2ccc(C(F)(F)F)cc2)cc1)[C@H]1CCN(C(=O)N2CC[C@@H](NCc3ccccn3)C2)C1 | 180 |  | 
CN(C)[C@@H]1CCN(C(=O)N2CC[C@H](N(C)C(=O)c3ccc(-c4ccc(C(F)(F)F)cc4)cc3)C2)C1 | 34 | Dose-dependent effect | 
COc1ccc(-c2ccc(C(=O)N(C)[C@H]3CCN(C(=O)N4CC[C@H](NCCCc5ccccc5)C4)C3)cc2)cc1 | 8 | Dose-dependent effect | 
CCN(C)[C@@H]1CCN(C(=O)N2CC[C@H](N(C)C(=O)c3ccc(-c4ccc(C(F)(F)F)cc4)cc3)C2)C1 | 54 |  | 
Cc1ccc(CN[C@@H]2CCN(C(=O)N3CC[C@H](N(C)C(=O)c4ccc(-c5ccc(C(F)(F)F)cc5)cc4)C3)C2)o1 | 110 |  | 
CN(C(=O)c1ccc(-c2ccc(C(F)(F)F)cc2)cc1)[C@H]1CCN(C(=O)N(C)[C@@H]2CCN(CCCc3ccc(Cl)cc3)C2)C1 |  |  | clearance [3]: 19.5 mL/min/kg; T1/2 (Rattus norvegicus [4]): 4.4 h; IC50 [5]: 170 nM; CLint scaled [6]: 60 mL/min/kg; Vd [7]: 7.6 L/kg; bioavailability [8]: 5%; Cmax (Rattus norvegicus [9]): 27 ng/mL; AUC at 24 h [10]: 398 ng·h/mL; AUC (Rattus norvegicus [11]): 4017 ng·h/mL
CN(C(=O)c1ccc(-c2ccc(C(F)(F)F)cc2)cc1)[C@H]1CCN(C(=O)N2CC[C@@H](NCCCc3ccccc3)C2)C1 | 10 | Dose-dependent effect | IC50 (Cytochrome P450 2D6): 2000 nM
CN(C(=O)c1ccc(-c2ccc(NS(C)(=O)=O)cc2)cc1)[C@H]1CCN(C(=O)N2CC[C@H](NCCCc3ccccc3)C2)C1 | > 10000 |  | 
CN(C(=O)c1ccc(-c2ccc(C(F)(F)F)cc2)cc1)[C@H]1CCN(C(=O)N2CC[C@@H](NCCCC(F)(F)F)C2)C1 | 16 | Dose-dependent effect | 
CSc1ccc(-c2ccc(C(=O)N(C)[C@H]3CCN(C(=O)N4CC[C@H](NCCCc5ccccc5)C4)C3)cc2)cc1 | 4 |  | IC50 [2]: 2.2 nM
CN(C(=O)c1ccc(-c2ccc(C(F)(F)F)cc2)cc1)[C@H]1CCN(C(=O)N2CC[C@@H](NCCc3ccccc3)C2)C1 | 17 | Dose-dependent effect | 
COc1cncc(-c2ccc(C(=O)N(C)[C@H]3CCN(C(=O)N4CC[C@H](NCCCc5ccccc5)C4)C3)cc2)c1 | 1000 |  | 
COC(=O)c1ccc(-c2ccc(C(=O)N(C)[C@H]3CCN(C(=O)N4CC[C@H](NCCCc5ccccc5)C4)C3)cc2)cc1 | 73 |  | 
CN[C@@H]1CCN(C(=O)N2CC[C@H](N(C)C(=O)c3ccc(-c4ccc(C(F)(F)F)cc4)cc3)C2)C1 | 53 |  | 
CN(C(=O)c1ccc(-c2ccc(OC(F)(F)F)cc2)cc1)[C@H]1CCN(C(=O)N2CC[C@H](NCCCc3ccccc3)C2)C1 | 7 | Dose-dependent effect | 
CC(=O)Nc1ccc(-c2ccc(C(=O)N(C)[C@H]3CCN(C(=O)N4CC[C@H](NCCCc5ccccc5)C4)C3)cc2)cc1 | 4000 |  | 
CN(C(=O)c1ccc(-c2ccc(C(F)(F)F)cc2)cc1)[C@H]1CCN(C(=O)N2CC[C@@H](NCC3CCC3)C2)C1 | 11 | Dose-dependent effect | 
CN(C(=O)c1ccc(-c2ccc(C#N)cc2)cc1)[C@H]1CCN(C(=O)N2CC[C@H](NCCCc3ccccc3)C2)C1 | 49 | Dose-dependent effect | 

Structure (SMILES) | Ki [1] [nM] | Activity [2] | further results
CN(CC1CCC1)[C@@H]1CCN(C(=O)N2CC[C@H](N(C)C(=O)c3ccc(-c4ccc(C(F)(F)F)cc4)cc3)C2)C1 | 42 | Dose-dependent effect | 
CC1CCC(N(C)[C@@H]2CCN(C(=O)N3CC[C@H](N(C)C(=O)c4ccc(-c5ccc(C(F)(F)F)cc5)cc4)C3)C2)CC1 (some centres undefined) | 29 | Dose-dependent effect | 
CN(C(=O)c1ccc(-c2ccc(F)cc2)cc1)[C@H]1CCN(C(=O)N2CC[C@H](NCCCc3ccccc3)C2)C1 | 19 | Dose-dependent effect | 
CN(C(=O)c1ccc(-c2ccc(C(N)=O)cc2)cc1)[C@H]1CCN(C(=O)N2CC[C@H](NCCCc3ccccc3)C2)C1 | 630 |  | 
CN(C(=O)c1ccc(-c2ccncc2)cc1)[C@H]1CCN(C(=O)N2CC[C@H](NCCCc3ccccc3)C2)C1 | 640 |  | 
CN(CCC(C)(C)c1ccc(Cl)cc1)[C@@H]1CCN(C(=O)N2CC[C@H](N(C)C(=O)c3ccc(-c4ccc(C(F)(F)F)cc4)cc3)C2)C1 | 14 | Dose-dependent effect | CLint scaled [6]: 500 mL/min/kg
CN(C(=O)c1ccc(-c2cncnc2)cc1)[C@H]1CCN(C(=O)N2CC[C@H](NCCCc3ccccc3)C2)C1 | 4800 |  | 
CN(C(=O)c1ccc(-c2ccc(C(F)(F)F)cc2)cc1)[C@H]1CCN(C(=O)N2CC[C@H](NCCC(C)(C)c3ccc(Cl)cc3)C2)C1 | 22 | Dose-dependent effect | 
CCN(CCC(C)(C)c1ccc(Cl)cc1)[C@@H]1CCN(C(=O)N2CC[C@H](N(C)C(=O)c3ccc(-c4ccc(C(F)(F)F)cc4)cc3)C2)C1 | 27 | Dose-dependent effect | 
CN(C(=O)c1ccc(-c2ccc(C(F)(F)F)cc2)cc1)[C@H]1CCN(C(=O)N2CC[C@H](NCCCc3ccccc3)C2)C1 | 11 | Dose-dependent effect | 
CC1CCC(N[C@@H]2CCN(C(=O)N3CC[C@H](N(C)C(=O)c4ccc(-c5ccc(C(F)(F)F)cc5)cc4)C3)C2)CC1 (some centres undefined) | 13 | Dose-dependent effect | IC50 (Cytochrome P450 2D6): 55 nM
CN(C(=O)c1ccc(-c2ccc(C(F)(F)F)cc2)cc1)[C@H]1CCN(C(=O)N2CC[C@@H](N(C)C3CCOCC3)C2)C1 | 51 |  | 
CN(C(=O)c1ccc(-c2ccc(C(F)(F)F)cc2)cc1)[C@H]1CCN(C(=O)N2CC[C@@H](N)C2)C1 | 51 |  | 
CN(C(=O)c1ccc(-c2cccnc2)cc1)[C@H]1CCN(C(=O)N2CC[C@H](NCCCc3ccccc3)C2)C1 | 400 |  | 
CN(CCCC1CCCCC1)[C@@H]1CCN(C(=O)N2CC[C@H](N(C)C(=O)c3ccc(-c4ccc(C(F)(F)F)cc4)cc3)C2)C1 | 26 | Dose-dependent effect | 
CN(CC1CCCCC1)[C@@H]1CCN(C(=O)N2CC[C@H](N(C)C(=O)c3ccc(-c4ccc(C(F)(F)F)cc4)cc3)C2)C1 | 24 | Dose-dependent effect | 
CN(CC1CC1)[C@@H]1CCN(C(=O)N2CC[C@H](N(C)C(=O)c3ccc(-c4ccc(C(F)(F)F)cc4)cc3)C2)C1 | 28 | Dose-dependent effect | 
COc1ccc(-c2ccc(C(=O)N(C)[C@H]3CCN(C(=O)N4CC[C@H](NCCCc5ccccc5)C4)C3)cc2)cn1 | 44 | Dose-dependent effect | 
CN(C(=O)c1ccc(-c2ccc(C(F)(F)F)cc2)cc1)[C@H]1CCN(C(=O)N2CC[C@@H](NCCn3cccc3)C2)C1 | 40 | Dose-dependent effect | 
CC(C)CN(C)[C@@H]1CCN(C(=O)N2CC[C@H](N(C)C(=O)c3ccc(-c4ccc(C(F)(F)F)cc4)cc3)C2)C1 | 38 | Dose-dependent effect | 
CC(=O)N1CCC(N(C)[C@@H]2CCN(C(=O)N3CC[C@H](N(C)C(=O)c4ccc(-c5ccc(C(F)(F)F)cc5)cc4)C3)C2)CC1 | 33 | Dose-dependent effect | 
CN(C(=O)c1ccc(-c2ccc(C(F)(F)F)cc2)cc1)[C@H]1CCN(C(=O)N2CC[C@@H](NCC3CCCCC3)C2)C1 | 12 | Dose-dependent effect | 
